Tests used:
Format in all cases: functional
[1] = Growth inhibition of human HCC2998 cells at 10 uM after 48 hrs by SRB assay; details: HCC 2998, 48 h, read-out: GI
Procedure, shortened: (§1)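 Cells grown in RPMI 1640 with 5% FBS and 2 mM L-glutamine, plated at 5000–40,000 cells/well by doubling time and preincubated 24 h (37 °C, 5% CO2); a time-zero plate is TCA-fixed. Single dose added, then 48 h incubation. Fixed with cold TCA, stained with 0.4% SRB, dye solubilized in 10 mM Tris base, absorbance at 515 nm; percent growth vs time-zero and untreated control.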

NCI-H522 = assay: Growth inhibition of human NCI-H522 cells at 10 uM after 48 hrs by SRB assay; details: NCI-H522, 48 h, read-out: GI; procedure, shortened: as §1
NCI-H322M = assay: Growth inhibition of human NCI-H322M cells at 10 uM after 48 hrs by SRB assay; details: read-out: GI; procedure, shortened: as §1
NCI-H460 = assay: Growth inhibition of human NCI-H460 cells at 10 uM after 48 hrs by SRB assay; details: NCI-H460, 48 h, read-out: GI; procedure, shortened: as §1
NCI-H226 = assay: Growth inhibition of human NCI-H226 cells at 10 uM after 48 hrs by SRB assay; details: NCI-H226, 48 h, read-out: GI; procedure, shortened: as §1
MOLT-4 = assay: Growth inhibition of human MOLT4 cells at 10 uM after 48 hrs by SRB assay; details: MOLT-4, 48 h, read-out: GI; procedure, shortened: as §1
CCRF-CEM = assay: Growth inhibition of human CCRF-CEM cells at 10 uM after 48 hrs by SRB assay; details: read-out: GI; procedure, shortened: as §1
HL-60(TB) = assay: Growth inhibition of human HL-60(TB) cells at 10 uM after 48 hrs by SRB assay; details: HL-60, 48 h, read-out: GI
Procedure, shortened: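 Single-concentration pass across the 60-line panel in RPMI 1640 with 5% FBS. Cells preincubated 24 h, then exposed 48 h at 37 °C, 5% CO2. Read by SRB staining with absorbance at 515 nm. Percent growth is taken relative to time-zero and untreated controls and reported as percent growth inhibition (GI %).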

SR = assay: Growth inhibition of human SR cells at 10 uM after 48 hrs by SRB assay; details: read-out: GI
Procedure, shortened: (§2)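 NCI 60-cell-line screen with a single 10 µM dose. Cells are grown in RPMI 1640 with 5% FBS and 2 mM L-glutamine, plated at 5000–40,000 cells/well according to doubling time, and preincubated 24 h at 37 °C, 5% CO2; time-zero plates are TCA-fixed at that point. Drug exposure is 48 h. Adherent cells are fixed with cold TCA, stained with 0.4% SRB in 1% acetic acid and read at 515 nm. Percent growth is calculated relative to time-zero and untreated controls and reported as GI%.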

RPMI-8226 = assay: Growth inhibition of human RPMI8226 cells at 10 uM after 48 hrs by SRB assay; details: RPMI-8226, 48 h, read-out: GI; procedure, shortened: as §1
BT-549 = assay: Growth inhibition of human BT549 cells at 10 uM after 48 hrs by SRB assay; details: BT-549, 48 h, read-out: GI; procedure, shortened: as §1
Hs-578T = assay: Growth inhibition of human Hs578T cells at 10 uM after 48 hrs by SRB assay; details: read-out: GI; procedure, shortened: as §1
PC-3 = assay: Growth inhibition of human PC3 cells at 10 uM after 48 hrs by SRB assay; details: PC-3, 48 h, read-out: GI; procedure, shortened: as §1
UO-31 = assay: Growth inhibition of human UO31 cells at 10 uM after 48 hrs by SRB assay; details: UO-31, 48 h, read-out: GI; procedure, shortened: as §2
A498 = assay: Growth inhibition of human A498 cells at 10 uM after 48 hrs by SRB assay; details: A498, 48 h, read-out: GI; procedure, shortened: as §1
ACHN = assay: Growth inhibition of human ACHN cells at 10 uM after 48 hrs by SRB assay; details: read-out: GI; procedure, shortened: as §1
SK-OV-3 = assay: Growth inhibition of human SKOV3 cells at 10 uM after 48 hrs by SRB assay; details: SK-OV-3, 48 h, read-out: GI; procedure, shortened: as §2
[2] = Growth inhibition of human NCI-ADR-RES cells at 10 uM after 48 hrs by SRB assay; details: read-out: GI; procedure, shortened: as §1
OVCAR-5 = assay: Growth inhibition of human OVCAR5 cells at 10 uM after 48 hrs by SRB assay; details: OVCAR-5, 48 h, read-out: GI; procedure, shortened: as §1
OVCAR-8 = assay: Growth inhibition of human OVCAR8 cells at 10 uM after 48 hrs by SRB assay; details: OVCAR-8, 48 h, read-out: GI; procedure, shortened: as §1
OVCAR-4 = assay: Growth inhibition of human OVCAR4 cells at 10 uM after 48 hrs by SRB assay; details: OVCAR-4, 48 h, read-out: GI; procedure, shortened: as §1
OVCAR-3 = assay: Growth inhibition of human OVCAR3 cells at 10 uM after 48 hrs by SRB assay; details: OVCAR-3, 48 h, read-out: GI; procedure, shortened: as §1
UACC-62 = assay: Growth inhibition of human UACC62 cells at 10 uM after 48 hrs by SRB assay; details: UACC-62, 48 h, read-out: GI; procedure, shortened: as §2
UACC-257 = assay: Growth inhibition of human UACC257 cells at 10 uM after 48 hrs by SRB assay; details: UACC-257, 48 h, read-out: GI; procedure, shortened: as §2
SK-MEL-2 = assay: Growth inhibition of human SK-MEL-2 cells at 10 uM after 48 hrs by SRB assay; details: SK-MEL-2, 48 h, read-out: GI; procedure, shortened: as §1
MDA-MB-435 = assay: Growth inhibition of human MDA-MB-435 cells at 10 uM after 48 hrs by SRB assay; details: MDA-MB-435, 48 h, read-out: GI; procedure, shortened: as §1
M14 = assay: Growth inhibition of human M14 cells at 10 uM after 48 hrs by SRB assay; details: M14, 48 h, read-out: GI; procedure, shortened: as §1
LOX IMVI = assay: Growth inhibition of human LOXIMVI cells at 10 uM after 48 hrs by SRB assay; details: read-out: GI; procedure, shortened: as §1
U-251 = assay: Growth inhibition of human U251 cells at 10 uM after 48 hrs by SRB assay; details: U-251, 48 h, read-out: GI; procedure, shortened: as §2
SF-295 = assay: Growth inhibition of human SF295 cells at 10 uM after 48 hrs by SRB assay; details: SF-295, 48 h, read-out: GI; procedure, shortened: as §1
SF-539 = assay: Growth inhibition of human SF539 cells at 10 uM after 48 hrs by SRB assay; details: SF-539, 48 h, read-out: GI; procedure, shortened: as §1
SF-268 = assay: Growth inhibition of human SF268 cells at 10 uM after 48 hrs by SRB assay; details: SF-268, 48 h, read-out: GI; procedure, shortened: as §1
HT-29 = assay: Growth inhibition of human HT-29 cells at 10 uM after 48 hrs by SRB assay; details: HT-29, 48 h, read-out: GI; procedure, shortened: as §1
KM12 = assay: Growth inhibition of human KM12 cells at 10 uM after 48 hrs by SRB assay; details: KM12, 48 h, read-out: GI; procedure, shortened: as §1
HCT-116 = assay: Growth inhibition of human HCT116 cells at 10 uM after 48 hrs by SRB assay; details: HCT-116, 48 h, read-out: GI; procedure, shortened: as §1

## O=c1c2cccc3c(Nc4ccc(Br)cn4)ccc(c32)c2nc3ccccc3n12
[1]
  inhibition of growth at 10 µM: 25.2%
NCI-H522
  inhibition of growth at 10 µM: < 20%
NCI-H322M
  inhibition of growth at 10 µM: 22.1%
NCI-H460
  inhibition of growth at 10 µM: < 20%
NCI-H226
  inhibition of growth at 10 µM: < 20%
MOLT-4
  inhibition of growth at 10 µM: < 20%
CCRF-CEM
  inhibition of growth at 10 µM: < 20%
HL-60(TB)
  inhibition of growth at 10 µM: < 20%
SR
  inhibition of growth at 10 µM: 47.1%
RPMI-8226
  inhibition of growth at 10 µM: 43.8%
BT-549
  inhibition of growth at 10 µM: < 20%
Hs-578T
  inhibition of growth at 10 µM: < 20%
PC-3
  inhibition of growth at 10 µM: 23.3%
UO-31
  inhibition of growth at 10 µM: 47.9%
A498
  inhibition of growth at 10 µM: < 20%
ACHN
  inhibition of growth at 10 µM: < 20%
SK-OV-3
  inhibition of growth at 10 µM: < 20%
[2]
  inhibition of growth at 10 µM: < 20%
OVCAR-5
  inhibition of growth at 10 µM: < 20%
OVCAR-8
  inhibition of growth at 10 µM: < 20%
OVCAR-4
  inhibition of growth at 10 µM: 46.3%
OVCAR-3
  inhibition of growth at 10 µM: < 20%
UACC-62
  inhibition of growth at 10 µM: < 20%
UACC-257
  inhibition of growth at 10 µM: < 20%
SK-MEL-2
  inhibition of growth at 10 µM: < 20%
MDA-MB-435
  inhibition of growth at 10 µM: < 20%
M14
  inhibition of growth at 10 µM: < 20%
LOX IMVI
  inhibition of growth at 10 µM: < 20%
U-251
  inhibition of growth at 10 µM: < 20%
SF-295
  inhibition of growth at 10 µM: < 20%
SF-539
  inhibition of growth at 10 µM: < 20%
SF-268
  inhibition of growth at 10 µM: < 20%
HT-29
  inhibition of growth at 10 µM: < 20%
KM12
  inhibition of growth at 10 µM: 22.8%
HCT-116
  inhibition of growth at 10 µM: < 20%

## O=c1c2cccc3c(N4CCOCC4)ccc(c32)c2nc3ccccc3n12
[1]
  inhibition of growth at 10 µM: 26.8%
NCI-H522
  inhibition of growth at 10 µM: < 20%
NCI-H322M
  inhibition of growth at 10 µM: < 20%
NCI-H460
  inhibition of growth at 10 µM: < 20%
NCI-H226
  inhibition of growth at 10 µM: < 20%
MOLT-4
  inhibition of growth at 10 µM: < 20%
CCRF-CEM
  inhibition of growth at 10 µM: < 20%
HL-60(TB)
  inhibition of growth at 10 µM: < 20%
SR
  inhibition of growth at 10 µM: < 20%
RPMI-8226
  inhibition of growth at 10 µM: < 20%
BT-549
  inhibition of growth at 10 µM: < 20%
Hs-578T
  inhibition of growth at 10 µM: 59.8%
PC-3
  inhibition of growth at 10 µM: < 20%
UO-31
  inhibition of growth at 10 µM: 34.1%
A498
  inhibition of growth at 10 µM: < 20%
ACHN
  inhibition of growth at 10 µM: < 20%
SK-OV-3
  inhibition of growth at 10 µM: < 20%
[2]
  inhibition of growth at 10 µM: < 20%
OVCAR-5
  inhibition of growth at 10 µM: < 20%
OVCAR-8
  inhibition of growth at 10 µM: < 20%
OVCAR-4
  inhibition of growth at 10 µM: 30.1%
OVCAR-3
  inhibition of growth at 10 µM: < 20%
UACC-62
  inhibition of growth at 10 µM: 37.9%
UACC-257
  inhibition of growth at 10 µM: < 20%
SK-MEL-2
  inhibition of growth at 10 µM: < 20%
MDA-MB-435
  inhibition of growth at 10 µM: < 20%
M14
  inhibition of growth at 10 µM: < 20%
LOX IMVI
  inhibition of growth at 10 µM: < 20%
U-251
  inhibition of growth at 10 µM: < 20%
SF-295
  inhibition of growth at 10 µM: < 20%
SF-539
  inhibition of growth at 10 µM: < 20%
SF-268
  inhibition of growth at 10 µM: < 20%
HT-29
  inhibition of growth at 10 µM: < 20%
KM12
  inhibition of growth at 10 µM: 21.9%
HCT-116
  inhibition of growth at 10 µM: < 20%

— ChEMBL document CHEMBL2424551, “Synthesis, in vitro evaluation and molecular modelling of naphthalimide analogue as anticancer agents” (2013)
